Reference: ChEMBL document CHEMBL4184294, “A small group of sulfated benzofurans induces steady-state submaximal inhibition of thrombin” (Bioorg Med Chem Lett, 2018)
Activity calls are given as the source filed them. No cut-off for these calls is given here.

How the values were obtained:
Prothrombin [1] = molecular target: T1, Prothrombin (Homo sapiens, UniProt P00734); assay: Inhibition of thrombin (unknown origin)
Prothrombin [2] = molecular target: T1, Prothrombin; assay: Inhibition of recombinant thrombin K169A mutant (unknown origin) at 0.02 to 200 uM using spectrozyme TH as substrate pretreated for 10 mins followed by substrate addition by spectrophotometric method
In short: (§1)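 Recombinant wild-type and Ala-mutant thrombins assayed by Spectrozyme TH hydrolysis at pH 7.4 and 25 °C. IC50 derived for each mutant.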

Prothrombin [3] = molecular target: T1, Prothrombin; assay: Partial allosteric inhibition of human thrombin using spectrozyme TH as substrate pretreated for 10 mins followed by substrate addition by spectrophotometric method
In short: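 Chromogenic substrate hydrolysis by thrombin read spectrophotometrically in 20 mM Tris-HCl pH 7.4 with […], 100 mM NaCl and 0.1% PEG 8000 at 25 °C. Sigmoidal fits gave IC50 and efficacy (ΔY). Errors ±1 S.E.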

Prothrombin [4] = molecular target: T1, Prothrombin; assay: Inhibition of recombinant thrombin R233A mutant (unknown origin) at 0.02 to 200 uM using spectrozyme TH as substrate pretreated for 10 mins followed by substrate addition by spectrophotometric method; in short: as §1
Prothrombin [5] = molecular target: T1, Prothrombin; assay: Inhibition of recombinant thrombin K236A mutant (unknown origin) at 0.02 to 200 uM using spectrozyme TH as substrate pretreated for 10 mins followed by substrate addition by spectrophotometric method; in short: as §1
Prothrombin [6] = molecular target: T1, Prothrombin; assay: Inhibition of human thrombin using spectrozyme TH as substrate pretreated for 10 mins followed by substrate addition measured in presence of 15 uM exosite 1 competitor hirudine peptide by spectrophotometric method; conditions: in the assay text read “15 nM” for “15 uM”
In short: (§2)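 Residual thrombin activity read as Spectrozyme TH hydrolysis in 20 mM Tris-HCl pH 7.4 with 100 mM NaCl, 2.5 mM CaCl2 and 0.1% PEG8000 at 25 °C. Exosite competitors varied: hirudin peptide 0–50 nM or 0–30 nM; UFH 0–50 μM. Apparent IC50 obtained from a logistic fit.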

Prothrombin [7] = molecular target: T1, Prothrombin; assay: Inhibition of human thrombin using spectrozyme TH as substrate pretreated for 10 mins followed by substrate addition measured in presence of 20 uM exosite 2 competitor unfractionated heparin by spectrophotometric method; in short: as §2
Prothrombin [8] = molecular target: T1, Prothrombin; assay: Inhibition of human thrombin using spectrozyme TH as substrate pretreated for 10 mins followed by substrate addition measured in presence of 10 uM exosite 2 competitor unfractionated heparin by spectrophotometric method; in short: as §2
Prothrombin [9] = molecular target: T1, Prothrombin; assay: Inhibition of human thrombin using spectrozyme TH as substrate pretreated for 10 mins followed by substrate addition measured in absence of exosite 2 competitor unfractionated heparin by spectrophotometric method; in short: as §2
Prothrombin [10] = molecular target: T1, Prothrombin; assay: Partial allosteric inhibition of thrombin (unknown origin) assessed as reduction in enzyme-mediated fibrinogen cleavage at 0.5 to 150 uM pretreated for 10 mins followed by fibrinogen addition measured after 1 min by SDS-PAGE analysis relative to control
In short: (§3)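 Cleavage of human fibrinogen (4.7 μM) by 6 nM thrombin with inhibitor at 0 to 150 μM. Products resolved by PAGE.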

Prothrombin [11] = molecular target: T1, Prothrombin; assay: Mixed-type inhibition of human thrombin assessed as reduction in substrate Vmax using varying levels of spectrozyme TH as substrate measured after 10 mins by Michaelis-Menten plot analysis
Prothrombin [12] = molecular target: T1, Prothrombin; assay: Inhibition of recombinant thrombin R165A mutant (unknown origin) at 0.02 to 200 uM using spectrozyme TH as substrate pretreated for 10 mins followed by substrate addition by spectrophotometric method; in short: as §1
Prothrombin [13] = molecular target: T1, Prothrombin; assay: Partial allosteric inhibition of thrombin (unknown origin) assessed as reduction in enzyme-mediated fibrinogen cleavage pretreated for 10 mins followed by fibrinogen addition measured after 1 min by SDS-PAGE analysis relative to control; in short: as §3
Prothrombin [14] = molecular target: T1, Prothrombin; assay: Inhibition of human thrombin using spectrozyme TH as substrate pretreated for 10 mins followed by substrate addition measured in absence of exosite 1 competitor hirudine peptide by spectrophotometric method; in short: as §2
Prothrombin [15] = molecular target: T1, Prothrombin; assay: Inhibition of human thrombin using spectrozyme TH as substrate pretreated for 10 mins followed by substrate addition measured in presence of 50 uM exosite 2 competitor unfractionated heparin by spectrophotometric method; in short: as §2
Prothrombin [16] = molecular target: T1, Prothrombin; assay: Mixed-type inhibition of human thrombin assessed as reduction in substrate Vmax at 40 uM using varying levels of spectrozyme TH as substrate measured after 10 mins by Michaelis-Menten plot analysis relative to control
Prothrombin [17] = molecular target: T1, Prothrombin; assay: Binding affinity to human fluorescence labelled FPRCK-alpha thrombin by fluorimetric method
In short: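 Fluorescein-tagged FPRCK-thrombin titrated with inhibitor at pH 7.4 and 25 °C. Fluorescence decrease recorded ([…]). KD obtained by nonlinear fit to a quadratic equation.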

Prothrombin [18] = molecular target: T1, Prothrombin; assay: Inhibition of human thrombin using spectrozyme TH as substrate pretreated for 10 mins followed by substrate addition measured in presence of 5 uM exosite 1 competitor hirudine peptide by spectrophotometric method; conditions: in the assay text read “5 nM” for “5 uM”; in short: as §2
Prothrombin [19] = molecular target: T1, Prothrombin; assay: Partial allosteric inhibition of human thrombin at 300 uM using spectrozyme TH as substrate pretreated for 10 mins followed by substrate addition by spectrophotometric method relative to control
Prothrombin [20] = molecular target: T1, Prothrombin; assay: Inhibition of human thrombin using spectrozyme TH as substrate pretreated for 10 mins followed by substrate addition measured in presence of 30 uM exosite 1 competitor hirudine peptide by spectrophotometric method; conditions: in the assay text read “30 nM” for “30 uM”; in short: as §2
Prothrombin [21] = molecular target: T1, Prothrombin; assay: Inhibition of recombinant thrombin R175A mutant (unknown origin) at 0.02 to 200 uM using spectrozyme TH as substrate pretreated for 10 mins followed by substrate addition by spectrophotometric method; in short: as §1
Prothrombin [22] = molecular target: T1, Prothrombin; assay: Partial allosteric inhibition of human thrombin using […] as substrate measured after 1 min by fibrometric method
Prothrombin [23] = molecular target: T1, Prothrombin; assay: Inhibition of recombinant thrombin R101A mutant (unknown origin) at 0.02 to 200 uM using spectrozyme TH as substrate pretreated for 10 mins followed by substrate addition by spectrophotometric method; in short: as §1
Prothrombin [24] = molecular target: T1, Prothrombin; assay: Non-competitive inhibition of human thrombin assessed as reduction in substrate Vmax using varying levels of spectrozyme TH as substrate measured after 10 mins by Michaelis-Menten plot analysis
Prothrombin [25] = molecular target: T1, Prothrombin; assay: Non competitive inhibition of human thrombin assessed as reduction in substrate Vmax at 40 uM using varying levels of spectrozyme TH as substrate measured after 10 mins by Michaelis-Menten plot analysis relative to control
Prothrombin [26] = molecular target: T1, Prothrombin; assay: Inhibition of recombinant thrombin R126A mutant (unknown origin) at 0.02 to 200 uM using spectrozyme TH as substrate pretreated for 10 mins followed by substrate addition by spectrophotometric method; in short: as §1
Prothrombin [27] = molecular target: T1, Prothrombin; assay: Binding affinity to wild-type thrombin (unknown origin) by intrinsic fluorescence method
In short: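 Intrinsic fluorescence titration of wild-type plasma thrombin at pH 7.4 and 25 °C. KD derived from the fluorescence change.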

Prothrombin [28] = molecular target: T1, Prothrombin; assay: Ratio of IC50(app) for inhibition of human thrombin using spectrozyme TH as substrate in presence of exosite 2 competitor unfractionated heparin to IC50(app) for inhibition of human thrombin using spectrozyme TH as substrate in absence of exosite 2 competitor unfractionated heparin
Prothrombin [29] = molecular target: T1, Prothrombin; assay: Inhibition of recombinant thrombin K235A mutant (unknown origin) at 0.02 to 200 uM using spectrozyme TH as substrate pretreated for 10 mins followed by substrate addition by spectrophotometric method; in short: as §1
[30] = test system: Prothrombin (Homo sapiens), P00734 [R97A]; assay: Inhibition of recombinant thrombin R97A mutant (unknown origin) at 0.02 to 200 uM using spectrozyme TH as substrate pretreated for 10 mins followed by substrate addition by spectrophotometric method; in short: as §1
Prothrombin [31] = molecular target: T1, Prothrombin; assay: Inhibition of recombinant thrombin R93A mutant (unknown origin) at 0.02 to 200 uM using spectrozyme TH as substrate pretreated for 10 mins followed by substrate addition by spectrophotometric method; in short: as §1
Prothrombin [32] = molecular target: T1, Prothrombin; assay: Inhibition of recombinant thrombin R173A mutant (unknown origin) at 0.02 to 200 uM using spectrozyme TH as substrate pretreated for 10 mins followed by substrate addition by spectrophotometric method; in short: as §1

Molecule CCOC(=O)c1c(C)oc2cc(OC(=O)c3ccc(OC)cc3)c(OS(=O)(=O)O)cc12 has an Efficacy (Prothrombin [1]) of 54%.
For CCOC(=O)c1c(C)oc2cc(OCc3ccccc3)c(OCc3oc4cc(OCC5CCCCC5)c(OS(=O)(=O)O)cc4c3C(=O)OCC)cc12, the inhibition (Prothrombin [2]) was “inactive”, the Efficacy (Prothrombin [3]) was 90% and the IC50 (Prothrombin [3]) was 3.6 µM. For the same molecule, the inhibition (Prothrombin [4]) was “inactive”, the inhibition (Prothrombin [5]) was “inactive” and the IC50 (Prothrombin [6]) was 3.6 µM. The IC50 (Prothrombin [7]) was 2.8 µM, the IC50 (Prothrombin [8]) was 2.7 µM and the IC50 (Prothrombin [9]) was 2 µM. For the same molecule, the inhibition (Prothrombin [10]) was greater than 90%, the inhibition (Prothrombin [11]) was “Dose-dependent effect” and the inhibition (Prothrombin [12]) was “inactive”. For the same molecule, the inhibition (Prothrombin [13]) was “Dose-dependent effect”, the IC50 (Prothrombin [14]) was 2 µM and the IC50 (Prothrombin [15]) was 2.6 µM. For the same molecule, the fold change (FC) (Prothrombin [16]) was 2, the Kd (Prothrombin [17]) was 1 µM and the IC50 (Prothrombin [18]) was 2.6 µM. The inhibition (Prothrombin [19]) was greater than 50%, the IC50 (Prothrombin [20]) was 2.9 µM and the inhibition (Prothrombin [21]) was “inactive”.
With H-PEHPAETEYDSLYPEDDL-OH the IC50 (Prothrombin [22]) was 130 µM.
In the case of CCOC(=O)c1c(C)oc2cc(OCCc3ccccc3)c(OCc3oc4cc(OC)c(OS(=O)(=O)O)cc4c3C(=O)OCC)cc12, the inhibition (Prothrombin [23]) is reported as “Active”, the inhibition (Prothrombin [2]) is reported as “Active” and the Efficacy (Prothrombin [3]) is reported as 58%. The IC50 (Prothrombin [3]) was 1.8 µM, the inhibition (Prothrombin [4]) was “Active” and the inhibition (Prothrombin [5]) was “Active”. The IC50 (Prothrombin [6]) was 1.6 µM, the inhibition (Prothrombin [24]) was “Dose-dependent effect” and the IC50 (Prothrombin [7]) was 3.4 µM. It also gave an IC50 (Prothrombin [8]) of 3.3 µM, an IC50 (Prothrombin [9]) of 1.3 µM and an inhibition (Prothrombin [10]) of 70%. For the same molecule, the fold change (FC) (Prothrombin [25]) was 2, the inhibition (Prothrombin [12]) was “Active” and the inhibition (Prothrombin [13]) was “Dose-dependent effect”. For the same molecule, the inhibition (Prothrombin [26]) was “Active”, the Kd (Prothrombin [27]) was 2.8 µM and the IC50 (Prothrombin [14]) was 1.3 µM. For the same molecule, the IC50 (Prothrombin [15]) was 14.5 µM, the Kd (Prothrombin [17]) was 3.7 µM and the Ratio IC50 (Prothrombin [28]) was 11. The IC50 (Prothrombin [18]) was 2.7 µM, the inhibition (Prothrombin [19]) was greater than 50% and the inhibition (Prothrombin [29]) was “Active”. For the same molecule, the IC50 (Prothrombin [20]) was 1.5 µM, the inhibition [30] was “Active” and the inhibition (Prothrombin [31]) was “Active”. For the same molecule, the inhibition (Prothrombin [21]) was “Active” and the inhibition (Prothrombin [32]) was “Active”.
